Test results taken from ChEMBL document CHEMBL1144721, “Bioactive triterpene saponins from the roots of Phytolacca americana” (J Nat Prod, 2008).

How the values were obtained:
A549 [1] = experiment: Cell viability of human A549 cells after 24 hrs by MTT assay; format: functional
Outline: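 A549 cells incubated with serial dilutions of compound for 24 h. Viability (%) measured by MTT assay and used to derive IC50. Triplicate cultures.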

WI-38 VA13 = experiment: Cytotoxicity against human VA13 cells; format: functional, cell-based
Outline: (§1)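 IC50 values are the mean of duplicate determinations.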

[2] = biological target: T1, ATP-dependent translocase ABCB1 (Homo sapiens, UniProt P08183); experiment: Inhibition of P-glycoprotein-mediated multidrug resistance in human 2780AD cells assessed as calcein accumulation at 0.25 ug/mL relative to control; format: cell-based; parameters: scale not given: the % may be the effect or the level left; settings: a2780 adr
Outline: (§2)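 Multidrug-resistant human ovarian cancer 2780AD cells exposed to compound at 0.25, 2.5 or 25 μg/mL. Intracellular calcein accumulation measured and expressed as the amount relative to an untreated control (% of control).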

A549 [3] = experiment: Antiinflammatory activity against human A549 cells assessed as inhibition of IL-1-alpha-induced ICAM1 expression after 6 hrs
[4] = biological target: T1, ATP-dependent translocase ABCB1; experiment: Inhibition of P-glycoprotein-mediated multidrug resistance in human 2780AD cells assessed as calcein accumulation at 2.5 ug/mL relative to control; format: cell-based; parameters: scale not given: the % may be the effect or the level left; settings: a2780 adr; outline: as §2
HepG2 = experiment: Cytotoxicity against human HepG2 cells; format: functional, cell-based; outline: as §1
WI-38 = experiment: Cytotoxicity against human WI38 cells; format: functional, cell-based; outline: as §1
[5] = biological target: T1, ATP-dependent translocase ABCB1; experiment: Inhibition of P-glycoprotein-mediated multidrug resistance in human 2780AD cells assessed as calcein accumulation at 25 ug/mL relative to control; format: cell-based; parameters: scale not given: the % may be the effect or the level left; settings: a2780 adr; outline: as §2

T1 sequence (P08183 whole entry): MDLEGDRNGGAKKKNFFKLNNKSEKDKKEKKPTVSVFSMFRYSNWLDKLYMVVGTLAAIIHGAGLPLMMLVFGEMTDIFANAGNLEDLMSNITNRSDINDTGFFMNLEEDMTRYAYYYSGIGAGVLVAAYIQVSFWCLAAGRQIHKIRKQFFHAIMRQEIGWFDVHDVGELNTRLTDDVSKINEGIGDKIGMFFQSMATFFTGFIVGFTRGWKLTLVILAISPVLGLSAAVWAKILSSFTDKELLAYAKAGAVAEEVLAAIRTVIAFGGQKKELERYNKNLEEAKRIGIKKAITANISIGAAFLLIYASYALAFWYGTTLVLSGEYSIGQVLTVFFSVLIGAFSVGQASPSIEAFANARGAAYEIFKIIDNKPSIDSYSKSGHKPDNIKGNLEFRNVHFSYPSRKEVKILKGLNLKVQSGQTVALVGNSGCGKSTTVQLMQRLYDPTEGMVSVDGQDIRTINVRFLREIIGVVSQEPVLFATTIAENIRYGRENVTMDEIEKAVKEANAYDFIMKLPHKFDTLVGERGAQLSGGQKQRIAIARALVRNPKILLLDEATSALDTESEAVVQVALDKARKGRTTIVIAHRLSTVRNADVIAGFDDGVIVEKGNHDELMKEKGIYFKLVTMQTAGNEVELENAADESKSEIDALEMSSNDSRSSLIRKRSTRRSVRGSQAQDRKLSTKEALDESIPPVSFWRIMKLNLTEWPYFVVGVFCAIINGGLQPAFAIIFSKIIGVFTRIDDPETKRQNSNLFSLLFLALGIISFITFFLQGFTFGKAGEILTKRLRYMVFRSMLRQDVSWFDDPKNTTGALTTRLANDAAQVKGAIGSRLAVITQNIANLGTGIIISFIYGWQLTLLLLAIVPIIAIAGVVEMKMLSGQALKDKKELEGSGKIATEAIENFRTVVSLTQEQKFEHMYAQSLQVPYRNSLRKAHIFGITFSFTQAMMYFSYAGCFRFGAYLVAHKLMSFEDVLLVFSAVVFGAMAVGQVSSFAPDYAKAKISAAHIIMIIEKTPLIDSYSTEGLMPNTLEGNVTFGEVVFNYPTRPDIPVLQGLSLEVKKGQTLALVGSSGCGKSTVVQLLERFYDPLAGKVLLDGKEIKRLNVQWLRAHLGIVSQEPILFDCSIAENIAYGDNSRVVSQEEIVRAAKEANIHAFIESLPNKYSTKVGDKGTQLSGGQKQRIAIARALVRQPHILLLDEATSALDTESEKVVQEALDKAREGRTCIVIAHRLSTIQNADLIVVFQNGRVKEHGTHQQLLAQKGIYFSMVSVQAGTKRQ

Compound	Activity [2] [%]	Activity [4] [%]	Activity [5] [%]	Activity (A549 [1]) [µM]	IC50 (WI-38 VA13) [µM]	Activity (A549 [3]) [µM]	IC50 (HepG2) [µM]	IC50 (WI-38) [µM]
COC(=O)[C@@]1(C)CC[C@]2(C(=O)O[C@@H]3O[C@H](CO)[C@@H](O)[C@H](O)[C@H]3O)CC[C@]3(C)C(=CC[C@@H]4[C@@]5(C)C[C@H](O)[C@H](O[C@@H]6OC[C@@H](O)[C@H](O)[C@H]6O)[C@@](C)(CO)[C@@H]5CC[C@]43C)[C@@H]2C1	141	132	143	>121	95.2	>121	> 121	> 121
COC(=O)[C@@]1(C)CC[C@]2(C(=O)O[C@@H]3O[C@H](CO)[C@@H](O)[C@H](O)[C@H]3O)CC[C@]3(C)C(=CC[C@@H]4[C@@]5(C)CC[C@H](O[C@@H]6OC[C@@H](O)[C@H](O[C@@H]7OC[C@@H](O)[C@H](O)[C@H]7O[C@@H]7O[C@H](CO)[C@@H](O)[C@H](O)[C@H]7O[C@@H]7O[C@@H](C)[C@H](O)[C@@H](O)[C@H]7O)[C@H]6O)[C@@](C)(CO)[C@@H]5CC[C@]43C)[C@@H]2C1	93	68	94	>89	> 89	>89	> 89	> 89
COC(=O)[C@@]1(C)CC[C@]2(C(=O)O[C@@H]3O[C@H](CO)[C@@H](O)[C@H](O)[C@H]3O)CC[C@]3(C)C(=CC[C@@H]4[C@@]5(C)CC(=O)[C@H](O[C@@H]6OC[C@@H](O[C@@H]7O[C@H](CO)[C@@H](O)[C@H](O)[C@H]7O)[C@H](O)[C@H]6O)[C@@](C)(CO)[C@@H]5CC[C@]43C)[C@@H]2C1	98	115	120	>101	> 101	>101	> 101	> 101
COC(=O)[C@@]1(C)CC[C@]2(C(=O)O[C@@H]3O[C@H](CO)[C@@H](O)[C@H](O)[C@H]3O)CC[C@]3(C)C(=CC[C@@H]4[C@@]5(C)CC[C@H](O[C@@H]6OC[C@@H](OC7O[C@H](CO)[C@@H](O)[C@H](O)[C@H]7O)[C@H](O)[C@H]6O)[C@@](C)(CO)[C@@H]5CC[C@]43C)[C@@H]2C1 (stereo partly specified)	124	101	126	>103	> 103	>103	> 103	> 103
COC(=O)[C@@]1(C)CC[C@]2(C(=O)O)CC[C@]3(C)C(=CC[C@@H]4[C@@]5(C)C[C@H](O)[C@H](O[C@@H]6OC[C@@H](OC7O[C@H](CO)[C@@H](O)[C@H](O)[C@H]7O)[C@H](O)[C@H]6O)[C@@](C)(CO)[C@@H]5CC[C@]43C)[C@@H]2C1 (stereo partly specified)	111	104	119	661	117	>383	102	7.1
COC(=O)[C@@]1(C)CC[C@]2(C(=O)O)CC[C@]3(C)C(=C[C@@H](OC)[C@@H]4[C@@]5(C)C[C@H](O)[C@H](O[C@@H]6OC[C@@H](O[C@@H]7O[C@H](CO)[C@@H](O)[C@H](O)[C@H]7O)[C@H](O)[C@H]6O)[C@@](C)(CO)[C@@H]5CC[C@]43C)[C@@H]2C1	118	123	135	>118	> 118	>118	> 118	> 118
COC(=O)[C@@]1(C)CC[C@]2(C(=O)O[C@@H]3O[C@H](CO)[C@@H](O)[C@H](O)[C@H]3O)CC[C@]3(C)C(=CC[C@@H]4[C@@]5(C)CC[C@H](O[C@@H]6OC[C@@H](O[C@@H]7O[C@H](CO)[C@@H](O)[C@H](O)[C@H]7O)[C@H](O)[C@H]6O[C@@H]6O[C@H](CO)[C@@H](O)[C@H](O)[C@H]6O)[C@@](C)(CO)[C@@H]5CC[C@]43C)[C@@H]2C1	126	106	123	>88.2	> 88.2	>88.2	> 88.2	> 88.2
COC(=O)[C@@]1(C)CC[C@]2(C(=O)O)CC[C@]3(C)C(=CC[C@@H]4[C@@]5(C)C[C@H](O)[C@H](O[C@@H]6OC[C@@H](O)[C@H](O)[C@H]6O)[C@@](C)(CO)[C@@H]5CC[C@]43C)[C@@H]2C1 [PHYTOLACCOSIDE B]	128	117	123	265	68.9	253	74.7	36.2

Now from value to molecule, other results behind:

Activity [2] [%]	Activity [4] [%]	Activity [5] [%]	Compound	Activity (A549 [1]) [µM]	IC50 (WI-38 VA13) [µM]	Activity (A549 [3]) [µM]	IC50 (HepG2) [µM]	IC50 (WI-38) [µM]
121	119	124	COC(=O)[C@@]1(C)CC[C@]2(C(=O)O[C@@H]3O[C@H](CO)[C@@H](O)[C@H](O)[C@H]3O)CC[C@]3(C)C(=C[C@@H](O)[C@@H]4[C@@]5(C)C[C@H](O)[C@H](O[C@@H]6OC[C@@H](O[C@@H]7O[C@H](CO)[C@@H](O)[C@H](O)[C@H]7O)[C@H](O)[C@H]6O)[C@@](C)(CO)[C@@H]5CC[C@]43C)[C@@H]2C1	>100	94	>100	> 100	> 100
105	100	108	COC(=O)[C@@]1(C)CC[C@]2(C(=O)O[C@@H]3O[C@H](CO)[C@@H](O)[C@H](O)[C@H]3O)CC[C@]3(C)C(=C[C@@H](OC)[C@@H]4[C@@]5(C)C[C@H](O)[C@H](O[C@@H]6OC[C@@H](O[C@@H]7O[C@H](CO)[C@@H](O)[C@H](O)[C@H]7O)[C@H](O)[C@H]6O)[C@@](C)(CO)[C@@H]5CC[C@]43C)[C@@H]2C1	>98.2	> 98.2	>98.2	> 98.2	> 98.2
124	129	123	COC(=O)[C@@]1(C)CC[C@]2(C(=O)O[C@@H]3O[C@H](CO)[C@@H](O)[C@H](O)[C@H]3O)CC[C@]3(C)C(=CC[C@@H]4[C@@]5(C)C[C@H](O)[C@H](O[C@@H]6OC[C@@H](OC7O[C@H](CO)[C@@H](O)[C@H](O)[C@H]7O)[C@H](O)[C@H]6O)[C@@](C)(CO)[C@@H]5CC[C@]43C)[C@@H]2C1 (stereo partly specified)	>1012	> 101	>320	> 101	> 101
119	135	155	COC(=O)[C@@]1(C)CC[C@]2(C(=O)O[C@@H]3O[C@H](CO)[C@@H](O)[C@H](O)[C@H]3O)CC[C@]3(C)C(=CC(=O)[C@@H]4[C@@]5(C)C[C@H](O)[C@H](O[C@@H]6OC[C@@H](OC7O[C@H](CO)[C@@H](O)[C@H](O)[C@H]7O)[C@H](O)[C@H]6O)[C@@](C)(CO)[C@@H]5CC[C@]43C)[C@@H]2C1 (stereo partly specified)	>98.8	> 98.8	>98.8	97.4	> 98.8
